The RNAGym collection of RNA variant scans (doi:10.1126/science.aae0568)
This sample holds only a part of the variants without activity.

B1: tRNA (parent)
chain: GUUCCGUUGGCGUAAUGGUAACGCGUCUCCCUCCUAAGGAGAAGACUGCGGGUUCGAGUCCCGUACGGAACG

Variants of: B1
Experiment: yeast fitness relative to wild type (ratio to wild type); higher = fitter; tRNA-Arg(CCU), competitive growth, 37 C, YPD
Procedure, shortened: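 Variants of the tRNA-Arg(CCU) gene, chemically synthesised with a 3% per-site mutation rate at 69 sites, were placed at the native genomic locus in Saccharomyces cerevisiae. The pooled strains were competed in YPD at 37°C for 24 hours in six parallel replicates. Gene amplicons from the start population and from each end population were read by 100-nucleotide paired-end sequencing. Darwinian fitness relative to wild type came from changes in genotype frequencies; genotypes needed ≥ 100 starting reads, and estimates < 0.5 were set to 0.5.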
With GUUCCGUUGGCGUAGUGGUAACGCGUCUACCUCCUAAGAAGAAGAUUGCGGGUUCGAGUCCCGUACGGAACG [A15G C29A G39A C46U] the yeast fitness was no more than 0.5. GUUCCGUUGGCGUAGUGGUAACGCGUGUCCCUCCUAAGGAGGAGACUGCGGGUUCGAGUCCCAUACGGAACG [A15G C27G A42G G63A] showed a yeast fitness of no more than 0.5. In the case of GUUCCGUUGGCGUAGUGGUAACGCGUCUACCUCCUAGGGAGAAGACUGCGGGUUCGAGUCCCGUACGGAACG [A15G C29A A37G], the yeast fitness is reported as no more than 0.5. GUUCCGUUGGCGUAGUGGUAACGGGUCUCCCUCCUAGGGAGAAGACUGCGGGUUCGAGUCCCGUACGGAACG [A15G C24G A37G] gave a yeast fitness of no more than 0.5. Work on GUUCCGUUGGCGUAGUGGUAACGCGUAUCCCUCCUAAGGAGAAGACUGUGGGUUGGAGUCCCGUACGGAACG [A15G C27A C49U C55G] yielded a yeast fitness of no more than 0.5. GUUCCGUUGGCGUAGUGGUAACGCGUUUCCCUCUUAAGGAGAAGACUGCGGGUUCGUGUCCAGUACGGAACG [A15G C27U C34U A57U C62A] showed a yeast fitness of 0.563. For GUUCCGUUGGCGUAGUGGUAACGCGUCUCCCUCCUAAGGAGAAGUCUGCGGGUUCGAGUCCCGUACGGAGCG [A15G A45U A70G], the yeast fitness was 0.617. GUUCCGUUGGCGUAGUGGUAAAGCGUCUUCCUCCUAAGGAGAAGACUGCGGGUCCGAGUCCCGUACGGAACG [A15G C22A C29U U54C] showed a yeast fitness of no more than 0.5. For GUUCCGUUGGCGUAGUGGUAACGCGUCUCCCUCCUAAGGAGAAGACUGCGGGUUCGUGUCCCGUACGGAACG [A15G A57U], the yeast fitness was 0.636. GUUCCGUUGGCGUAGUGGUAACGAGUCUCCCUCCUAAGGAGAAGACUGCGGGUGCGAGUCCCGUCCGGAACG [A15G C24A U54G A65C] gave a yeast fitness of no more than 0.5. In the case of GUUCCGUUGGCGUAGUGGUAACGCGUCUGCAUCCUAGGGAGAAGACUGCGGGUUCGAGUCCCGUACGGAACG [A15G C29G C31A A37G], the yeast fitness is reported as no more than 0.5. GUUCCGUUGGCGUAGUGGUAACGUGUCUCCCUCCUAAGGAGAAGACUGCGGGUUCGAGUCCCGUACGGAACG [A15G C24U] gave a yeast fitness of 1.01. GUUCCGUUGGCGUAGUGGUAACGGGUCUCCCUCCUAAGGAGAAGACUGCGGGUUCGAGUCCCGUACGGAACG [A15G C24G] showed a yeast fitness of 0.586. For GUUCCGUUGGCGUAGUGGUAACGAGUCUCCCUCCUAAGGAGAAGACUGCGGGUUCGAGUCCCGUACGGAACG [A15G C24A], the yeast fitness was 0.587. Work on GUUCCGUUGGCGUAGUGGUAACGCGUCUACCUCCUAAGGAGAAGACUGCGGGUUCGAGUCACGUAGGGAACG [A15G C29A C61A C66G] yielded a yeast fitness of 0.535. In the case of GUUCCGUUGGCGUAGUGGUAACGGGUCUCCCUCCUAAGGAGAAGACUGCGGGUUCGAGUCCCGUAGGGAACG [A15G C24G C66G], the yeast fitness is reported as no more than 0.5. In the case of GUUCCGUUGGCGUAGUGGUAACGCGUCUCCCUCCUAAGGAGAAGACUGCGGGUUCGAGUCCCGUACGGAUCG [A15G A70U], the yeast fitness is reported as 1.03. For GUUCCGUUGGCGUAGUGGUAAUGCGUCUCCCUCCUAAGGAGAAGACUGCGGGUUCGAGUCCCGUACGGACCG [A15G C22U A70C], the yeast fitness was 0.594. With GUUCCGUUGGCGUAGUGGUAACGGGUCUUCCUCGCAAGGAGAAGACUGUGGGUUCGAGUCCUGUACGGAACG [A15G C24G C29U C34G U35C C49U C62U] the yeast fitness was no more than 0.5. With GUUCCGUUGGCGUAGUGGUAACGGGUCUCCCACCUAAGGAAAAGACUGCGGGUUCGAGUCCCGUACGGAACG [A15G C24G U32A G41A] the yeast fitness was no more than 0.5. For GUUCCGUUGGCGUAGUGGUAACGCGUCUCCCUCCUAAGGAGAUGAAUGCGGGUUCGAGUCCCGUACGGAACG [A15G A43U C46A], the yeast fitness was 0.671. Work on GUUCCGUUGGCGUAGUGGUAACGCGUCUACCUCGUAAGGAGAAGACUGCGGGUUCGAGACCUGUACGGAACG [A15G C29A C34G U59A C62U] yielded a yeast fitness of no more than 0.5. GUUCCGUUGGCGUAGUGGUAACGCGUUUCCCUCCUAAGGAGAAGACUGCGGGUUCGAGUCCCGUGCGGAACG [A15G C27U A65G] showed a yeast fitness of 0.748. GUUCCGUUGGCGUAGUGGUAACGCGUCUCCCUCCUAAGGAGAAGACUGCGGGUUCGAGUCCCGUACGGUACG [A15G A69U] showed a yeast fitness of 1.04. In the case of GUUCCGUUGGCGUAGUGGUAACGCGUCUCCCUCCUAAGGAGAAGACUGCGGGUUCGAGUCCCGUACGGGACG [A15G A69G], the yeast fitness is reported as 1.05. Work on GUUCCGUUGGCGUAGUGGUAACGCGUCUACCUCCUAAGGGGAAGACUACGGGUUCGAGUCCCGUACGGAACG [A15G C29A A40G G48A] yielded a yeast fitness of no more than 0.5. Work on GUUCCGUUGGCGUAGUGGUAACGCGUCUGCCUCCUAAGGAGAAGACUGUGGGUUCGAGUCCCGUACGGAACG [A15G C29G C49U] yielded a yeast fitness of 0.606. GUUCCGUUGGCGUAGUGGUAACGCGUCUCCCUCCUAAGGAGAAGACUGCGGGUUCGAGUCCCGUGCGGAACG [A15G A65G] showed a yeast fitness of 0.962. For GUUCCGUUGGCGUAGUGGUAACGCGUCUCCCUCCUAAGGAGAAGACUGCGGGUUCGAGUCCCGUUCGGAACG [A15G A65U], the yeast fitness was 0.841. In the case of GUUCCGUUGGCGUAGUGGUAACGCGUCUCCCUCCUAAGGAGAAGACUGCGGGUUCGAGUCCCGUCCGGUACG [A15G A65C A69U], the yeast fitness is reported as 0.705. GUUCCGUUGGCGUAGUGGUAAGGCGUCUCCCUCCUUAGGGGAAGACUGCGGGUUCGAGUCCCGUACGGUACG [A15G C22G A36U A40G A69U] gave a yeast fitness of no more than 0.5. For GUUCCGUUGGCGUAGUGGUAACGCGUCUACCUCCUAAGGAGAAGACUGCGGGUUCGCGUCCCGUACGGAACG [A15G C29A A57C], the yeast fitness was no more than 0.5. Variant GUUCCGUUGGCGUAGUGGUAACGCGUCUACCUCCUAAGAAGAAGACUGUGGGUUCGAGUCCCGUACGGAACG [A15G C29A G39A C49U] has a yeast fitness of no more than 0.5. GUUCCGUUGGCGUAGUGGUAACGGGUCUCCCUCCUAAGGAGAAGACUGCGGGUUCGAGUCCCGUCCGGAACG [A15G C24G A65C] showed a yeast fitness of no more than 0.5. GUUCCGUUGGCGUAGUGGUAACGCGUCUACCUCCUAAGGAGAAGACUGCGGGUUCGAAUCCCGUACGGAACG [A15G C29A G58A] showed a yeast fitness of 0.57. GUUCCGUUGGCGUAGUGGUAACGCGUGUCCCUCCUAAGGAGAGGACUGCGGGUUCGAGACCCGUACGGAACG [A15G C27G A43G U59A] showed a yeast fitness of no more than 0.5. For GUUCCGUUGGCGUAGUGGUAAUGCGUCUCCCUCCUUAGGAGAAGACUGCGGGUUCGAGUACCGUACGGAACG [A15G C22U A36U C60A], the yeast fitness was 0.589. In the case of GUUCCGUUGGCGUAGUGGUAACGCGUCUCCCUCCUAAGGAGAAGUCUGCGGGUUCGCGUCCCGUACGGCACG [A15G A45U A57C A69C], the yeast fitness is reported as no more than 0.5.
